Experimental data: PMC4714953 (Antiviral therapy, 2015)
Like-named read-outs stand apart in the source and are kept apart here.

What was measured:
[1] = rat, dog and rhesus monkey; cited from earlier work
[2] = Plasma vaniprevir pharmacokinetics; format: in vivo, human; settings: for AUC(0-t) / Cmax / Tmax / half-life / concentration at 12 h: human, plasma, oral
In short: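 Same patients and fixed-sequence regimen: 600 mg then 300 mg twice daily days 1–3, single dose on day 4, at least 30-day washout between periods. Day-4 plasma over the 12-h dosing interval. LC-MS/MS, linear 1–1,000 ng/ml, CV under 10%, accuracy within ±10.0%. AUC0–12, Cmax, C12h, Tmax and t½ derived using nominal times. Tmax as median (min–max), t½ as harmonic mean ±pseudo sd.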

[3] = Hepatic vaniprevir concentration by core needle biopsy; format: in vivo, human; settings: for concentration at 12 h / Kp at 6 h: human, liver, oral, mean; for concentration at 12 h: Liver concentration C12h, mean (one subject), 12 h post-dose day 4; for Kp at 6 h: Liver:plasma ratio C6h, 6 h post-dose day 4
In short: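 Genotype 1 chronic HCV patients (n=3), non-cirrhotic, treatment-experienced, fixed sequence: 600 mg twice daily days 1–3 and a single dose on day 4, then after at least 30 days off drug, 300 mg on the same schedule. Ultrasound-guided core needle biopsy of the right hepatic lobe 6 or 12 h after the day-4 dose. Tissue weighed, stored at −70°C, homogenized in human EDTA plasma, extracted liquid–liquid at acidic pH, then LC-MS/MS (0.1–200 µg/g). Liver/plasma ratio calculated.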

[4] = cited from earlier work; for AUC0–12: plasma
[5] = tested on: liver organic anion-transporting polypeptides; settings: cited from earlier work
HCV RNA = experiment: Decline of HCV RNA in patients on vaniprevir; format: in vivo; settings: genotype 1 chronic HCV patients
[6] = chimpanzees, 10 mg/kg oral, cited from earlier work
[7] = 300 mg to 600 mg twice daily, day 4

Increase in plasma AUC0–12 with a twofold increase in dose [2, 7]: approximately fivefold
Increase in plasma C12h with a twofold increase in dose [2, 7]: approximately sevenfold
Increase in plasma Cmax with a twofold increase in dose [2, 7]: approximately fivefold
AUC(0-t) ([2]; 300 mg): 10.6 µM·h
Cmax ([2]; 300 mg): 2600 nM
Tmax ([2]; 300 mg): 2 h
half-life ([2]; 300 mg): 6.3 ± 1.4 h
concentration at 12 h ([2]; 300 mg, C12 h, plasma trough, day 4, 300 mg twice daily, n=3, arithmetic mean ±SD [CV%]): 160 nM
concentration at 12 h ([2]; 300 mg, Plasma concentration C12h, mean, mean (one subject, Table 1), 300 mg twice daily, 12 h post-dose day 4): 120 nM
AUC(0-t) ([2]; 600 mg): 59.5 µM·h
Cmax ([2]; 600 mg): 13500 nM
Tmax ([2]; 600 mg): 3 h
half-life ([2]; 600 mg): 3.6 ± 1 h
concentration at 12 h ([2]; 600 mg, C12 h, plasma trough, day 4, 600 mg twice daily, n=3, arithmetic mean ±SD [CV%]): 1110 nM
concentration at 12 h ([2]; 600 mg, Plasma concentration C12h, mean, mean (one subject, Table 1), 600 mg twice daily, 12 h post-dose day 4): 190 nM
concentration at 12 h ([3]; 300 mg, 300 mg twice daily): 29400 nM
Kp at 6 h ([3]; 300 mg, 300 mg twice daily): 166
concentration at 12 h ([3]; 600 mg, 600 mg twice daily): 53700 nM
Kp at 6 h ([3]; 600 mg, 600 mg twice daily): 67.3
Hepatic concentrations, 600 mg versus 300 mg twice daily regimen ([3]; mean liver concentrations at 6 and 12 h post-dose): twofold higher
Structure (SMILES): CC[C@@H]1C[C@]1(NC(=O)[C@@H]1C[C@@H]2CN1C(=O)[C@H](C(C)(C)C)NC(=O)OCC(C)(C)CCCCc1cccc3c1CN(C3)C(=O)O2)C(=O)NS(=O)(=O)C1CC1 [vaniprevir]
Liver concentrations at 24 h post-dose [1]: 200 to 600 nM
Plasma vaniprevir Tmax ([4]; humans): 1.5 to 3 h
AUC0–12 ([4]; 300 mg twice daily): 5.15 µM/h
AUC0–12 ([4]; 600 mg twice daily): 23.36 µM/h
Liver organic anion-transporting polypeptides transport in vitro [5]: saturated at high concentrations
Decline of HCV RNA by day 2 (HCV RNA; 300 mg twice daily): approximately 3 log
Decline of HCV RNA by day 2 (HCV RNA; 600 mg twice daily): approximately 4 log
Maximum liver concentration ([6]; reached at 12 h after dosing): 31 µM
Plasma AUC0–24 [6]: 5.2 µM/h
